This note sets out measurements from ChEMBL document CHEMBL1156681, “Synthesis, anti-bacterial, anti-asthmatic and anti-diabetic activities of novel N-substituted-2-(4-phenylethynyl-phenyl)-1H-benzimidazoles and N-substituted 2[4-(4,4-dimethyl-thiochroman-6-yl-ethynyl)-phenyl)-1H-benzimidazoles” (2008).

≈ marks a conversion by molar mass, not a printed value. Calls of active or inactive are those of the source. The rule behind the calls is not given here.

Usually MIC stands for the lowest concentration found to suppress growth. Low readings indicate greater potency, high ones weaker potency. As a reminder, the inhibition is the percentage by which the read-out fell short of the control.

Assay [1] has as its system Staphylococcus aureus. The assay is described as follows: Antibacterial activity against Staphylococcus aureus at 0.1 ug/ml after 48 hrs by tube dilution method. Type of assay: functional, organism-based. In outline:
(§1)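 Compounds dissolved in DMSO and tested by tube dilution at […]. Tubes were incubated at 37 °C for 48 h. Growth was scored against the DMSO control as poor, medium or confluent (no inhibition). MIC was taken from the dilution series. Cephalexin served as the reference antibacterial and DMSO as the solvent control.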

For assay [2], the system named is Staphylococcus aureus. The assay is described as follows: Antibacterial activity against Staphylococcus aureus at 500 ug/ml after 48 hrs by tube dilution method. It is filed as functional, organism-based. In outline: as §1
Assay [3] deals with Staphylococcus aureus. The assay is described as follows: Antibacterial activity against Staphylococcus aureus at 100 ug/ml after 48 hrs by tube dilution method. It is filed as functional, organism-based. The gist of the method: as §1
For assay [4], the system named is Staphylococcus aureus. The assay can be described thus: Antibacterial activity against Staphylococcus aureus at 200 ug/ml after 48 hrs by tube dilution method. It is filed as functional, organism-based. The gist of the method: as §1
In assay [5] the test system is Salmonella typhimurium. The assay is described as follows: Antibacterial activity against Salmonella Typhimurium at 500 ug/ml after 48 hrs by tube dilution method. Type of assay: functional, organism-based. As to conditions: Salmonella enterica subsp. enterica serovar Typhimurium. The gist of the method:
as §1

For assay [6], the system named is Salmonella typhimurium. The assay can be described thus: Antibacterial activity against Salmonella Typhimurium at 200 ug/ml after 48 hrs by tube dilution method. Type of assay: functional, organism-based. As to conditions: Salmonella enterica subsp. enterica serovar Typhimurium. In outline:
as §1

Assay [7] concerns Salmonella typhimurium. The assay can be described thus: Antibacterial activity against Salmonella Typhimurium after 48 hrs by tube dilution method. It is filed as functional, Salmonella enterica subsp. enterica serovar Typhimurium. Particulars: Salmonella enterica. In outline:
as §1

In assay [8] the test system is Staphylococcus aureus. The assay can be described thus: Antibacterial activity against Staphylococcus aureus at 10 ug/ml after 48 hrs by tube dilution method. Type of assay: functional, organism-based. The gist of the method: as §1
For assay [9], the system named is Staphylococcus aureus. The assay is described as follows: Antibacterial activity against Staphylococcus aureus at 1 ug/ml after 48 hrs by tube dilution method. It is filed as functional, organism-based. In outline: as §1
Assay [10] relates to Salmonella typhimurium. The assay can be described thus: Antibacterial activity against Salmonella Typhimurium at 0.1 ug/ml after 48 hrs by tube dilution method. It is filed as functional, organism-based. Particulars: Salmonella enterica subsp. enterica serovar Typhimurium. The gist of the method:
as §1

In assay [11] the test system is Salmonella typhimurium. The assay is described as follows: Antibacterial activity against Salmonella Typhimurium at 1 ug/ml after 48 hrs by tube dilution method. It is filed as functional, organism-based. As to conditions: Salmonella enterica subsp. enterica serovar Typhimurium. In outline:
as §1

Assay [12] concerns Staphylococcus aureus. The assay can be described thus: Antibacterial activity against Staphylococcus aureus after 48 hrs by tube dilution method. Type of assay: functional. In outline:
as §1

In assay [13] the target is T1, Tyrosine-protein phosphatase non-receptor type 1 (Homo sapiens) (UniProt P18031).
T1 sequence (whole entry): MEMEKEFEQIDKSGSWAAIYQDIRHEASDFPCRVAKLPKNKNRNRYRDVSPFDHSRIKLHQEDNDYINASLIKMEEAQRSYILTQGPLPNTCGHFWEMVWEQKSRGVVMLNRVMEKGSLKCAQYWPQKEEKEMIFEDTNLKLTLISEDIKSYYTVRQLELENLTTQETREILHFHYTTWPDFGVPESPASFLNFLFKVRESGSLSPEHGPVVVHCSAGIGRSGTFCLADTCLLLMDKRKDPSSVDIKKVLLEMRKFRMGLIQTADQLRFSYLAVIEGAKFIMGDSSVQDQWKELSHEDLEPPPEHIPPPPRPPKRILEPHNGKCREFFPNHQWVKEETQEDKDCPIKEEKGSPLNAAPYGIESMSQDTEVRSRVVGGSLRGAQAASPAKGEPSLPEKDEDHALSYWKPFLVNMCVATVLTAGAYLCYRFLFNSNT
The assay can be described thus: Inhibition of human recombinant PTP1B at 30 uM after 30 mins relative to control. The gist of the method:
(§2)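 In-house human recombinant PTP-1B (~35 ng) was assayed with p-nitrophenyl phosphate in 25 mM Hepes, 3 mM DTT and 1 mM EDTA, pH 7.4, with DMSO at ≤1%. Absorbance at 405 nm was monitored continuously at 30 °C for 30 min, then NaOH was added and 405 nm read again. Activity was expressed as % of control, and % inhibition as 100 minus activity.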

Assay [14] addresses T2, Phosphodiesterase 4 (Homo sapiens) (UniProt P27815+Q08499+Q07343+Q08493). The assay is described as follows: Inhibition of human PDE4 at 1 uM after 20 mins. Type of assay: protein assay.
Assay [15] deals with Salmonella typhimurium. The assay can be described thus: Antibacterial activity against Salmonella Typhimurium at 100 ug/ml after 48 hrs by tube dilution method. It is filed as functional, organism-based. Particulars: Salmonella enterica subsp. enterica serovar Typhimurium. In outline:
as §1

Assay [16] relates to Salmonella typhimurium. The assay can be described thus: Antibacterial activity against Salmonella Typhimurium at 10 ug/ml after 48 hrs by tube dilution method. It is filed as functional, organism-based. Particulars: Salmonella enterica subsp. enterica serovar Typhimurium. In outline: as §1
Assay [17] deals with Dipeptidyl peptidase 4 (Homo sapiens) (UniProt P27487). The assay is described as follows: Inhibition of human recombinant DPP4 at 0.3 uM after 30 mins relative to control. In outline: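 Recombinant human DPP-IV (10 ng) was run in 25 mM Tris pH 7.4, 140 mM NaCl, 10 mM KCl and 1% BSA with Gly-Pro-AMC substrate. Compounds in DMSO were added, and AMC release was followed kinetically at 30 °C for 30 min (ex 380 / em 460 nm). Percent inhibition was calculated against the solvent-only control.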
Sequence of Dipeptidyl peptidase 4 (Homo sapiens) (P27487 whole entry, looked up): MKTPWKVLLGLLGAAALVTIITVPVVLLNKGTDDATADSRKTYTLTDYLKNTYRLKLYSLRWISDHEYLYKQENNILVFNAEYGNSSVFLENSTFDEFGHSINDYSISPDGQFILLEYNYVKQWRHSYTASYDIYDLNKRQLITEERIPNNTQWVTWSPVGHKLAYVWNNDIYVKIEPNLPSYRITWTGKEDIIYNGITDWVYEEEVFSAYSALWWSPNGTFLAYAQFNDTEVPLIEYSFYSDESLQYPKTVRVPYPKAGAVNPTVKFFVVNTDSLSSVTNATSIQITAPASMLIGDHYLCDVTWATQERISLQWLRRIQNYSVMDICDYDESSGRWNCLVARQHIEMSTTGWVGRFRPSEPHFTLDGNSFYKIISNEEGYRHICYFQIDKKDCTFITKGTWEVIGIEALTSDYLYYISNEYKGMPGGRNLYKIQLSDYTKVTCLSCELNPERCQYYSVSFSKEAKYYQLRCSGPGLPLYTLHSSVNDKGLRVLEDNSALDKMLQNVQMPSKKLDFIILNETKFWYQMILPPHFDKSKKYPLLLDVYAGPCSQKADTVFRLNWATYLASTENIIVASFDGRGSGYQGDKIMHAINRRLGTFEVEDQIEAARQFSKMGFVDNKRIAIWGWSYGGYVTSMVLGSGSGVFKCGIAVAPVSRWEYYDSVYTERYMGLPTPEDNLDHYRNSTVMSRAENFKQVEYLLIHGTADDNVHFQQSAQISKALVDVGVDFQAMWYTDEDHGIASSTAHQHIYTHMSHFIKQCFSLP

In assay [18] the target is T1, Tyrosine-protein phosphatase non-receptor type 1 (Homo sapiens). The assay is described as follows: Inhibition of human recombinant PTP1B at 0.3 uM after 30 mins relative to control. In outline: as §2
The target of assay [19] is T2, Phosphodiesterase 4 (Homo sapiens). As to conditions: 0.075 uM.

For `CC1=C(C(=O)O)N2C(=O)[C@@H](NC(=O)[C@H](N)c3ccccc3)[C@H]2SC1` [CEPHALEXIN ANHYDROUS], the result in the assay on Staphylococcus aureus [1], in the assay on Staphylococcus aureus [9], with Salmonella typhimurium [10] and in the assay with Salmonella typhimurium [11] was inactive. Moreover, the result in the assay with Staphylococcus aureus [2], with Staphylococcus aureus [3], with Staphylococcus aureus [4], in the assay with Salmonella typhimurium [5], in the assay with Salmonella typhimurium [6] and in the assay with Staphylococcus aureus [8] was Active. In addition, the figures for the MIC with Salmonella typhimurium [7] and against Staphylococcus aureus [12] were 200 µg/mL (≈ 576 µM) and 10 µg/mL (≈ 28.8 µM), respectively.

Take `CCn1c(-c2ccc(C#Cc3ccccc3)cc2)nc2ccccc21`: the outcome in the assay with Staphylococcus aureus [1], in the assay with Staphylococcus aureus [3], with Staphylococcus aureus [8], with Staphylococcus aureus [9], in the assay on Salmonella typhimurium [15] and in the assay with Salmonella typhimurium [10] was inactive. Also, the outcome in the assay with Salmonella typhimurium [11] and in the assay with Salmonella typhimurium [16] was inactive. The result in the assay with Staphylococcus aureus [2] and with Salmonella typhimurium [5] was Active. The values for the inhibition in assay [13], in assay [14] and in [17] were 2.2%, 13.5% and 0%, respectively. The MIC in the assay with Salmonella typhimurium [7] and against Staphylococcus aureus [12] was 500 µg/mL (≈ 1550 µM) in each case.

Consider `CCCCOC(=O)n1c(-c2ccc(C#Cc3ccccc3)cc2)nc2ccccc21`, for which the outcome in the assay on Staphylococcus aureus [1], in the assay on Staphylococcus aureus [3], in the assay with Staphylococcus aureus [8], in the assay with Staphylococcus aureus [9], in the assay with Salmonella typhimurium [15] and in the assay on Salmonella typhimurium [10] was inactive. Moreover, the result with Salmonella typhimurium [11] and in the assay with Salmonella typhimurium [16] was inactive. Besides, the outcome in the assay with Staphylococcus aureus [2] and in the assay on Salmonella typhimurium [5] was Active. Besides, the figures for the inhibition in assay [13], in assay [14] and in assay [17] were 5.84%, 16.2% and 0%, respectively. Also, the MIC against Salmonella typhimurium [7] and in the assay with Staphylococcus aureus [12] was 500 µg/mL (≈ 1270 µM) throughout.

With `C(#Cc1ccc(-c2nc3ccccc3[nH]2)cc1)c1ccccc1`, the outcome with Staphylococcus aureus [1], with Staphylococcus aureus [8], in the assay on Staphylococcus aureus [9], in the assay with Salmonella typhimurium [10], with Salmonella typhimurium [11] and with Salmonella typhimurium [16] was inactive. Further, the outcome in the assay on Staphylococcus aureus [2], in the assay with Staphylococcus aureus [4], with Salmonella typhimurium [5] and in the assay on Salmonella typhimurium [6] was Active. Besides, the inhibition in assay [13] stood at 1.64%; in [14], 3.4%; in assay [17] it was 0%. For the same compound, the minimum inhibitory concentration (MIC) with Salmonella typhimurium [7] and in the assay on Staphylococcus aureus [12] was 200 µg/mL (≈ 679 µM) in each case.

On to `C=C(O)CN(c1ccccc1C(=O)O)C(CCC(=O)N[C@@H](CCSC)C(=O)O)CNC(=O)C(Cc1cccc(CC)c1)NC(C)=O` (stereo not given in full), for which, in assay [18], the inhibition is 49.1%.

With `Cn1c(-c2ccc(C#Cc3ccc4c(c3)C(C)(C)CCS4)cc2)nc2ccccc21`, the result in the assay on Staphylococcus aureus [1], in the assay on Staphylococcus aureus [9], in the assay with Salmonella typhimurium [10] and in the assay with Salmonella typhimurium [11] was inactive. The result in the assay on Staphylococcus aureus [2], with Staphylococcus aureus [4], in the assay with Salmonella typhimurium [5] and in the assay with Salmonella typhimurium [6] was Active. Further, the inhibition amounted to 0% in assay [13], 18.2% in assay [14] and 0% in [17]. In addition, the minimal inhibitory concentration (MIC) against Salmonella typhimurium [7] and with Staphylococcus aureus [12] was 200 µg/mL (≈ 490 µM) throughout.

For the compound `O=S(=O)(n1c(-c2ccc(C#Cc3ccccc3)cc2)nc2ccccc21)C(F)(F)F`, the result in the assay on Staphylococcus aureus [1], in the assay on Staphylococcus aureus [3], in the assay with Staphylococcus aureus [8], with Staphylococcus aureus [9], in the assay on Salmonella typhimurium [10] and with Salmonella typhimurium [11] was inactive. Moreover, in the assay with Salmonella typhimurium [16], the result was inactive. The outcome in the assay on Staphylococcus aureus [2] and with Salmonella typhimurium [5] was Active. Besides, the figures for the inhibition in [13], in [14] and in assay [17] were 0%, 16.9% and 0%, respectively. Moreover, the MIC with Salmonella typhimurium [7] and against Staphylococcus aureus [12] was 500 µg/mL (≈ 1170 µM) in each case.

Regarding `COc1ccc([C@]2(C#N)CC[C@@H](C(=O)O)CC2)cc1OC1CCCC1`, the inhibition in [19] came to 45.3%.

On to `CC(C)COC(=O)n1c(-c2ccc(C#Cc3ccccc3)cc2)nc2ccccc21`, for which the result in the assay on Staphylococcus aureus [1], in the assay on Staphylococcus aureus [3], in the assay with Staphylococcus aureus [8], with Staphylococcus aureus [9], with Salmonella typhimurium [15] and in the assay on Salmonella typhimurium [10] was inactive. The outcome in the assay on Salmonella typhimurium [11] and with Salmonella typhimurium [16] was inactive. For the same compound, the outcome in the assay with Staphylococcus aureus [2] and in the assay with Salmonella typhimurium [5] was Active. For the same compound, the inhibition in [13] turned out to be 17.4%; in [14], 17.2%; in assay [17], 0%. In addition, the MIC against Salmonella typhimurium [7] and in the assay on Staphylococcus aureus [12] was 500 µg/mL (≈ 1270 µM) in each case.

Turning to `CCn1c(-c2ccc(C#Cc3ccc4c(c3)C(C)(C)CCS4)cc2)nc2ccccc21`, the result with Staphylococcus aureus [1], with Staphylococcus aureus [8], with Staphylococcus aureus [9], with Salmonella typhimurium [10], in the assay with Salmonella typhimurium [11] and with Salmonella typhimurium [16] was inactive. Also, the result with Staphylococcus aureus [2], in the assay with Staphylococcus aureus [4], in the assay with Salmonella typhimurium [5] and in the assay with Salmonella typhimurium [6] was Active. Further, the inhibition in assay [13] came to 0%; in [14], 15.8%; in [17], 0%. Also, the MIC against Salmonella typhimurium [7] and with Staphylococcus aureus [12] was 200 µg/mL (≈ 473 µM) in each case.

With `Cc1ccc(S(=O)(=O)n2c(-c3ccc(C#Cc4ccccc4)cc3)nc3ccccc32)cc1`, the result in the assay with Staphylococcus aureus [1], with Staphylococcus aureus [9], in the assay on Salmonella typhimurium [10], with Salmonella typhimurium [11] and with Salmonella typhimurium [16] was inactive. Besides, the result in the assay with Staphylococcus aureus [2], with Staphylococcus aureus [4], in the assay on Salmonella typhimurium [5] and in the assay with Salmonella typhimurium [6] was Active. Further, the inhibition in [13] turned out to be 0%; in [14] it was 22.6%; in assay [17], 0%. In addition, the MIC against Salmonella typhimurium [7] and in the assay on Staphylococcus aureus [12] was 200 µg/mL (≈ 446 µM) throughout.
